Compounds with a hit are over-represented: about 9.6% of the library has one in this group of screens.
Lmaj promast: Leishmania major promastigote growth inhibition. Leishmania major promastigotes, resazurin fluorescence viability. inhibition, % at 10 µM. actives 9% (n = 200,000); in the data active = inhibition above about 50%;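 also: promastigotes grown with compound for 44 hours at 28 °C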
HCT116 PTEN-null: growth suppressors of cells with PTEN tumor suppressor deletion | viability, % at 10 µM | actives 1.2% (n = 140,000) | AID 827 | HCT116 PTEN-null viability, CellTiter-Glo, 60 h; hits give low values;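 active = viability at or below a set limit, 4 SD under the median of all tested compounds, cut at about 3.7% in these data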;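 also: PTEN knockout HCT116 line with beta catenin targeted HCT116 as companion control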
HCT116 bCat-KO: beta-catenin-lacking colon tumor cell growth suppression | HCT116 beta-catenin knockout viability, CellTiter-Glo, 60 h; hits give low values | viability, % at 10 µM | actives 1.5% (n = 140,000) | AID 818;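 active = viability at or under a set limit, the compound median less 4 SD, cut at about 6% in these data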;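 also: 0% = Hyamine 1622 control at 20 µM and 100% = untreated cell control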
PMI act: increases human mannose-6-phosphate isomerase activity; actives 0.005% (n = 190,000); activation factor at 20 µM; P34949; purified human PMI, coupled resazurin fluorescence, 20 min; hits give high values; 1 = vehicle control, 0 substrate-free wells; AID 1214;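 active = activation factor of 2 or more at 20 µM, relative to plate controls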
Target sequence (P34949 whole entry, looked up): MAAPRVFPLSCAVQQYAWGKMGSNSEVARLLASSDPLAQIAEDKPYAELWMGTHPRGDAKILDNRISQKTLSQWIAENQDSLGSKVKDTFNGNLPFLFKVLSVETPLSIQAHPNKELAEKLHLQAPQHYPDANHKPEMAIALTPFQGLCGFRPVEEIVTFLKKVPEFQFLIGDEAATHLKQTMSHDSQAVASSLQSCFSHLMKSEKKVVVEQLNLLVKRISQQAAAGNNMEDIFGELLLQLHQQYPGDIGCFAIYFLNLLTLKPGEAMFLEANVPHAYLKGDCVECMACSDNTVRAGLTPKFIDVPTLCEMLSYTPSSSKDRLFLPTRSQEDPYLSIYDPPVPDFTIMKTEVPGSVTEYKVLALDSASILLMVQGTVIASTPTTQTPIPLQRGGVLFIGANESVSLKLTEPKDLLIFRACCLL
PMI act satM6P: activators of human phosphomannose isomerase at near-saturating mannose 6-phosphate; P34949; coupled PMI enzyme assay, resazurin fluorescence, 20 min; hits give high values; 1 = untreated enzyme, 0 = substrate-free blank; activation factor at 20 µM; actives 0.34% (n = 190,000); AID 1216;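 active = activation factor of 2 or more at 20 µM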
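Material: human phosphomannose isomerase with PGI, G6PDH, diaphorase coupling enzymes / Reagent: Man-6-P substrate 1.0 mM / Dosing: single compound dose of 20 µM, 1% DMSO final / Incubation: enzyme reaction with compound 20 min at room temperature / Signal: resorufin fluorescence (Ex 544/Em 590 nm) from resazurin via diaphorase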
Lmaj promast 1uM: blocks Leishmania major promastigote growth at 1 uM, repeat screen; shares compounds with Lmaj promast; L. major promastigote growth, resazurin fluorescence, 48 h; inhibition, % at 1 µM; actives 13% (n = 1,100);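 active = inhibition above about 50% in both repeat tests, limit read from the data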
Numbers without * were called inactive; . = not tested or not shown.

SMILES	Lmaj promast	HCT116 PTEN-null	HCT116 bCat-KO	PMI act	PMI act satM6P	Lmaj promast 1uM
O=C(NC(Cc1ccccc1)C(=O)O)c1ccccc1 (stereo not given)	4	108	99	0.9	1	.
Cc1ccc(C(C[N+](=O)[O-])n2nc(C)cc2C)cc1 (stereo not given)	100*	1.9*	3.9*	1	1	36
O=C1COc2ccc(C(=O)c3ccccc3C(=O)NCc3ccccc3)cc2N1	0	94	90	1	1	.
CCOC(=O)c1c(NC(=O)c2ccc(S(=O)(=O)N3CCOCC3)cc2)sc2c1CCN(C)C2	68*	61	64	1.1	1.2	-16
CCCC(C)C(=O)Nc1nc(C)c(-c2csc(Nc3ccc(Cl)cc3)n2)s1 (stereo not given)	18	46	56	0.7	0.7	.
Cc1cccc(OCC(=O)Nc2ccc(N3CCN(C(=O)c4ccccc4)CC3)cc2)c1	2	88	91	0.9	0.8	.
CS(=O)(=O)N(CC(=O)Nc1ccc(CC#N)cc1)c1ccc(C23CC4CC(CC(C4)C2)C3)cc1	47	10	13	0.8	0.8	.
C1CCC(OCCN2CCN(CCOC3CCCCC3)CC2)CC1	95*	99	91	1	0.9	46
CC(=O)c1c(C)[nH]c(C(=O)OCn2nnc3ccccc3c2=O)c1C	-1	88	73	1	1	.
COc1cccc(C2C(C(=O)c3sc(C)nc3C)=C(O)C(=O)N2CCN(C)C)c1OC (stereo not given)	.	.	.	1	1.1	.
O=C(CCS(=O)(=O)c1ccc(Cl)cc1)OCC(=O)N1CCCCC1	5	99	93	0.9	0.9	.
Cc1cccc(C)c1NC(=O)N1CCC(N2CCCCC2)CC1	0	104	99	0.7	1	.
CCCOc1ccc(/C(O)=C2/C(=O)C(=O)N(CCN(C)C)C2c2ccncc2)cc1 (stereo not given)	2	.	.	.	.	.
CC(=O)NNC(=O)CCn1nnc(-c2ccc(Cl)cc2)n1	-3	.	.	1	1.1	.
Clc1ccc2nnnc(-c3ccccc3)c2c1	86*	3.1*	3.7*	1	1	4
COc1cccc2[nH]c3c(N4CCC(C(N)=O)CC4)ncnc3c12	20	102	94	1	1	.
Cc1nn(C(C)(C)C)c(OC(=O)C2CCCC2)c1S(=O)(=O)c1ccccc1	62*	45	72	0.9	1	0
Cc1nc2ccccc2cc1C(=O)N/N=C/c1ccco1	70*	107	99	0.9	0.9	-4
CCc1cc2c(nc1CC)CCN(CC/C(C)=N/OC[C@H]1O[C@H](c3ccccc3)C=C[C@@H]1Oc1ccc(OC)cc1)C2	67*	11	9	1	0.9	-4
N#CC1=C(N)OC2=C(C(=O)CCC2)C12C(=O)N1CCCc3cccc2c31 (stereo not given)	60*	98	86	1	1	-14
COc1cc(CC(=O)OCC(=O)Nc2cc([N+](=O)[O-])ccc2Cl)cc(OC)c1OC	-5	93	98	1	1.1	.
Cc1cccc(-n2c(SCc3cc(=O)n4ccsc4n3)nc3ccccc32)c1	92*	72	80	1.3	1.3	-13
CCOC(=O)c1cc2oc(C(c3nnnn3C3CCCCC3)N3CCOCC3)cc2[nH]1 (stereo not given)	82*	34	38	1	0.9	3
COc1ccc(C(C)C)cc1S(=O)(=O)n1ccnc1C	9	94	93	1.1	1.1	.
CCC(C)NC(=O)C(=O)NCC1CCCN1CC (stereo not given)	-2	.	.	1	1.1	.
SMILES	Lmaj promast	HCT116 PTEN-null	HCT116 bCat-KO	PMI act	PMI act satM6P	Lmaj promast 1uM
CCCc1nc(SCC(=O)c2ccc(F)cc2)c2ccccc2n1	18	.	.	0.8	1	.
O=C(Cc1ccccc1)Nc1cc(C(=O)c2ccccc2)ccc1N1CCOCC1	97*	77	73	1	1	-4
CCc1cccc(OCCn2ccnc2)c1	40	106	101	1.1	1.2	.
O=C(NC(Cc1ccccc1)c1nc2ccccc2[nH]1)C1CC(=O)N(c2ccc3c(c2)OCCO3)C1 (stereo not given)	-2	77	77	1.3	1.5	.
COc1ccc(-c2nn(-c3ccccc3C)cc2CNCCc2cnc[nH]2)cc1F	96*	.	.	1	1.1	-20
C#CCNC(=O)C1=C[C@H](c2ccccc2)[C@@H](CCCO)[C@H](OCC)O1	-9	.	.	1.1	1.1	.
CCN(C(=O)c1cccs1)c1nc(-c2ccc(OC)cc2)cs1	1	.	.	1.1	1.1	.
CNS(=O)(=O)c1cc(C(=O)OCC(=O)NC2CCCc3ccccc32)ccc1Cl (stereo not given)	-8	95	99	1	0.9	.
COC(=O)c1ccc(-c2ccc(CNCC(O)c3ccccc3)o2)cc1 (stereo not given)	99*	88	87	0.9	1	55*
Cc1ccc(NNC(=O)C(O)(c2cccc(C(F)(F)F)c2)c2cccc(C(F)(F)F)c2)cc1	70*	24	23	1.4	1.7	-9
CS(=O)(=O)N1CCCC(C(=O)NCCCN2CCc3ccccc3C2)C1 (stereo not given)	0	99	98	1	1.1	.
O=C(Cn1cnc2c(nnn2-c2ccccc2)c1=O)N1CCCc2ccccc21	53*	88	93	0.9	0.8	-7
CCCC/C(O)=C1\C(=O)CC(C)(C)CC1=NCCCCCC(=O)O	14	.	.	1	1	.
COc1cccc(NC(=S)NNC(=O)C(C)n2nc(C)c([N+](=O)[O-])c2C)c1 (stereo not given)	-8	100	108	1	1	.
O=C(c1sc2cc([N+](=O)[O-])ccc2c1Cl)N1CCOCC1	-7	92	86	0.9	0.8	.
c1ccc(-n2nnnc2-c2cnc(-c3cccnc3)nc2-c2cccs2)cc1	95*	92	89	1.1	1.1	-13
Nc1nn(S(=O)(=O)c2ccccc2)cc1-c1ccc([N+](=O)[O-])cc1	99*	53	60	1	0.9	6
O=C(N/N=C/c1ccco1)c1cc([N+](=O)[O-])cc([N+](=O)[O-])c1	97*	97	88	1.1	1	16
N#CC1=C(Nc2ccccc2)SC=C(c2ccc(Cl)c(Cl)c2)N=C1N1CCOCC1	100*	52	63	1	1	-14
O=C(N/N=C/c1ccccc1OCc1ccccc1Cl)c1cccnc1	91*	.	.	1	1	-11
O=C(O)CCC(=O)N1CC=C(c2ccccc2)CC1	63*	76	65	1	1	-7
Cn1nc([N+](=O)[O-])nc1Oc1ccccc1N	97*	87	79	1	1	-6
Cc1sc2nc(CN(Cc3cccs3)C(=O)NC3CCCCC3)[nH]c(=O)c2c1C	53*	53	64	1	1	2
COc1ccc(S(=O)(=O)N(C)CC(=O)Nc2cccc(C(C)=O)c2)cc1Cl	6	89	81	1	1	.
Fc1ccc(Sc2ccccc2CNC2=NCCN2)cc1	100*	48	40	0.7	0.8	-9
CCn1c2ccccc2c2cc(/C(C)=N/O)ccc21	69*	77	83	0.9	0.9	-15
